Source: ChEMBL document CHEMBL3864132, “Free fatty acid receptor 1 (GPR40) agonists containing spirocyclic periphery inspired by LY2881835” (Bioorg Med Chem, 2016)

How the values were obtained:
[1] = Apparent permeability from apical to basolateral side in human Caco2 cells at 10 uM by HPLC-MS analysis; format: ADME, cell-based; conditions: Caco-2
Procedure, shortened: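 Apical-to-basolateral transport across Caco-2 monolayers, integrity checked by TEER in every well. Compound at 10 μM, acceptor concentrations by HPLC-MS. Papp = (VA/(area × time)) × ([drug]acc/[drug]initial,donor), insert area 0.31 cm², in 10^-6 cm/s. Mean of n = 2.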

[2] = target: T1, Free fatty acid receptor 1 (Homo sapiens, UniProt O14842); experiment: Agonist activity at human FFA1 receptor expressed in CHO cells assessed as induction of Ca2+ flux by fluo-8 dye based FLIPR assay; format: functional, cell-based
Procedure, shortened: (§1)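 CHO cells stably expressing human GPR40 seeded 24 h before assay, loaded 1 h with Fluo-8 calcium dye, read on FLIPR. Agonist response taken as maximum fluorescence change over baseline; concentration-response curves fitted for EC50. Efficacy expressed relative to GW9508 at 5 μM.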

[3] = Intrinsic clearance in BALB/c mouse liver microsomes at 2 uM up to 40 mins by HPLC-MS analysis; format: ADME
Procedure, shortened: (§2)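 Pooled liver microsomes from male BALB/c mice at 0.42 mg protein/ml in 100 mM potassium phosphate pH 7.4 with MgCl2, NADPH and a G6P/G6PDH regenerating system. Compound 2 μM (1.6% solvent), 37°C, five time points over 40 min, duplicates. Quenched in acetonitrile, analysed by HPLC-MS/MS. kel from ln(AUC) versus time; T1/2 = 0.693/kel; CLint scaled to incubation volume per mg microsomes.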

[4] = Half life in BALB/c mouse liver microsomes at 2 uM by HPLC-MS analysis; format: ADME; procedure, shortened: as §2
[5] = Protein binding in human plasma at 1 uM after 5 hrs by HPLC-MS/MS analysis; format: ADME, cell-free; conditions: read-out: PPB (converted)
Procedure, shortened: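 Equilibrium dialysis (12–14 kDa MWCO) of plasma spiked at 1 μM (1% solvent) against PBS pH 7.4, 5 h at 37°C with shaking, quadruplicates. Chambers matrix-matched, precipitated with acetonitrile and analysed by HPLC-MS/MS. Bound % = (1 − buffer/plasma peak area) × 100; recovery checked against undialyzed spiked plasma.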

[6] = target: T1, Free fatty acid receptor 1; experiment: Agonist activity at human FFA1 receptor expressed in CHO cells assessed as induction of Ca2+ flux by fluo-8 dye based FLIPR assay relative to GW9508; format: functional, cell-based; procedure, shortened: as §1
[7] = target: T2, Free fatty acid receptor 3 (Homo sapiens, UniProt O14843); experiment: Agonist activity at human FFA3 receptor expressed in CHO cells assessed as induction of Ca2+ flux by fluo-8 dye based FLIPR assay; format: functional, cell-based
T2 sequence (O14843 whole entry): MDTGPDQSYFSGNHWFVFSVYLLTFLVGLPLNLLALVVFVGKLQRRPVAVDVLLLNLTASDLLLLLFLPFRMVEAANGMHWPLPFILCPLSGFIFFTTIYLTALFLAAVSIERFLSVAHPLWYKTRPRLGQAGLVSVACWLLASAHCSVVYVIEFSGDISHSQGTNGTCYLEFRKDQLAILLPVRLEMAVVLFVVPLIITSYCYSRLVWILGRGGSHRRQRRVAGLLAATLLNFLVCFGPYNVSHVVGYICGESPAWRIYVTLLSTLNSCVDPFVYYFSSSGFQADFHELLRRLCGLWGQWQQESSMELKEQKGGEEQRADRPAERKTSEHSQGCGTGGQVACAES
Procedure, shortened: (§3)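 CHO lines stably expressing the respective receptor (GPR43, GPR41 or GPR120) used for specificity screening. Cells loaded 1 h with Fluo-8 calcium dye and read by FLIPR; maximum fluorescence change over baseline taken as agonist response.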

[8] = target: T3, Free fatty acid receptor 2 (Homo sapiens, UniProt O15552); experiment: Agonist activity at human FFA2 receptor expressed in CHO cells assessed as induction of Ca2+ flux by fluo-8 dye based FLIPR assay; format: functional, cell-based; procedure, shortened: as §3
T3 sequence (O15552 whole entry): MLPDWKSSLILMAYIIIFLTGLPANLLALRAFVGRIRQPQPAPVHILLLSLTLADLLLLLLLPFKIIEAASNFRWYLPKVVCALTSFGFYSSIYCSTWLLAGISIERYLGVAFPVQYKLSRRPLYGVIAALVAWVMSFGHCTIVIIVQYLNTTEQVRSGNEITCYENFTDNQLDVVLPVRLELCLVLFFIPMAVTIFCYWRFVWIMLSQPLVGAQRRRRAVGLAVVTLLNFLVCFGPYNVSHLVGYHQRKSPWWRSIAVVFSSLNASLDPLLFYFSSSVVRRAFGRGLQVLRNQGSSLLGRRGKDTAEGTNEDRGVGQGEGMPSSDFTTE

[9] = Kinetic aqueous solubility of the compound in PBS buffer […] at pH 7.4 after 2 hrs by UV-Visible spectrophotometric analysis; format: physicochemical; conditions: read-out: Kinetic_solubility
Procedure, shortened: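 Equilibrated 2 h at 25°C with shaking, then filtered. Filtrates read by UV-Vis scan against 0–400 μM calibration curves in methanol/PBS.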

[10] = target: T4, Free fatty acid receptor 4 (Homo sapiens, UniProt Q5NUL3); experiment: Agonist activity at human FFA4 receptor expressed in CHO cells assessed as induction of Ca2+ flux by fluo-8 dye based FLIPR assay; format: functional, cell-based; procedure, shortened: as §3
T4 sequence (Q5NUL3 whole entry): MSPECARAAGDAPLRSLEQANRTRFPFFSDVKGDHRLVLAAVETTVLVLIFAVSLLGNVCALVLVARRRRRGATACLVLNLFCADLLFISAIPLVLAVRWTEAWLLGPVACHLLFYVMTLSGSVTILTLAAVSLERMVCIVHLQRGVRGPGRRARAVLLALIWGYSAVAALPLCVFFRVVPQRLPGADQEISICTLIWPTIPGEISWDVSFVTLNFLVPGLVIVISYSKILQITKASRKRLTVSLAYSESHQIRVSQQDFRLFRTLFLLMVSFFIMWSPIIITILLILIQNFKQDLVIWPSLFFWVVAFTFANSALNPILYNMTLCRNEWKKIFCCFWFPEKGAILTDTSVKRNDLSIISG

[11] = Observed AUC infinity in JAXC57BL/6J mouse at 10 mg/kg, po administered through plastic gavage as single dose measured up to 240 mins by HPLC-MS analysis; format: ADME, organism-based; set-up: dose 10 mg/kg, time infinity, route oral; conditions: C57BL/6J, in vivo
Procedure, shortened: (§4)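 Male C57BL/6J mice dosed orally by gavage, 10 mg/kg single dose in 10% β-cyclodextrin (5 ml/kg). Plasma sampled at 30, 60, 120, 240 and 360 min (n=5 per time point), with 360 min excluded from calculations. HPLC-MS/MS quantitation; Cmax, Tmax and AUC from group data by linear trapezoidal rule.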

[12] = Tmax in JAXC57BL/6J mouse at 10 mg/kg, iv through bolus administration measured after 10 to 240 mins by HPLC-MS analysis; format: ADME, organism-based; conditions: C57BL/6J, in vivo
Procedure, shortened: (§5)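 Male C57BL/6J mice given 10 mg/kg as tail-vein bolus in 10% β-cyclodextrin (5 ml/kg). Plasma by cardiac puncture at 10, 30, 60, 120 and 240 min (n=5 per time point), stored at -70°C. Levels by HPLC-MS/MS; parameters from group data by linear trapezoidal rule.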

[13] = Cmax in JAXC57BL/6J mouse at 10 mg/kg, iv through bolus administration measured after 10 to 240 mins by HPLC-MS analysis; format: ADME, organism-based; set-up: dose 10 mg/kg, route intravenous; conditions: C57BL/6J, in vivo; procedure, shortened: as §5
[14] = Cmax in JAXC57BL/6J mouse at 10 mg/kg, po administered through plastic gavage as single dose measured up to 240 mins by HPLC-MS analysis; format: ADME, organism-based; set-up: dose 10 mg/kg, route oral; conditions: C57BL/6J, in vivo; procedure, shortened: as §4
[15] = Observed AUC infinity in JAXC57BL/6J mouse at 10 mg/kg, iv through bolus administration measured after 10 to 240 mins by HPLC-MS analysis; format: ADME, organism-based; set-up: dose 10 mg/kg, route intravenous, time infinity; conditions: C57BL/6J, in vivo; procedure, shortened: as §5
[16] = Tmax in JAXC57BL/6J mouse at 10 mg/kg, po administered through plastic gavage as single dose by HPLC-MS analysis; format: ADME, organism-based; conditions: C57BL/6J, in vivo; procedure, shortened: as §4
[17] = Oral bioavailability in JAXC57BL/6J mouse at 10 mg/kg administered through plastic gavage as single dose measured up to 240 mins by HPLC-MS analysis; format: ADME, organism-based; conditions: C57BL/6J, in vivo
Procedure, shortened: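 F = AUC0-∞ oral / AUC0-∞ i.v. × 100%, from male C57BL/6J mice given 10 mg/kg in 10% β-cyclodextrin by gavage or tail-vein bolus. n=5 per time point; plasma drug by HPLC-MS/MS.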

[18] = target: T1, Free fatty acid receptor 1; experiment: Agonist activity at FFA1 receptor (unknown origin)
Procedure, shortened: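 Read-out on FLIPR as maximum fluorescence change over baseline. Dose-response testing gave EC50 from curve fitting. Efficacy is expressed as % of GW9508 reference agonist used at 5 μM.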

T1 sequence (O14842 whole entry): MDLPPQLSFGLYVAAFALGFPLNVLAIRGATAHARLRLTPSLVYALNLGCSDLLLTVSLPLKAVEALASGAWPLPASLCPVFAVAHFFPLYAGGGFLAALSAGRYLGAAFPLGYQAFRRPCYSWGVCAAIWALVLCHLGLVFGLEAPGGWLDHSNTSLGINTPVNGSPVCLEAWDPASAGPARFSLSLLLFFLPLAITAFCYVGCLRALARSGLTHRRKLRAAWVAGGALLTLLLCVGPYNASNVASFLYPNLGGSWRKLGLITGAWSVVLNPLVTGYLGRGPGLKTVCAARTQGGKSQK

Structure (SMILES): C[C@]12CC[C@H]3[C@@H](CCC4=CC(=O)CC[C@@]43C)[C@@H]1CC[C@@H]2O [TESTOSTERONE]
- Papp A→B at 10 µM [1]: 13.6 ×10⁻⁶ cm/s

Structure (SMILES): Cl.O=C(O)CCc1ccc(OCc2ccc(CN3CCC4(CC3)CC(Cc3ccccc3)CCO4)cc2)cc1 (configuration not stated)
- EC50 [2]: 0.055 µM
- Papp A→B at 10 µM [1]: 12 ×10⁻⁶ cm/s
- CLint at 40 min, 2 µM [3]: 196 µL/min/mg
- half-life at 2 µM [4]: 8.5 min
- fraction unbound at 5 h, 1 µM [5]: 0.012
- Emax [6]: 93%
- EC50 [7]: > 10 µM
- EC50 [8]: > 10 µM
- solubility kinetic at 2 h [9]: 151 µM
- EC50 [10]: > 10 µM

Structure (SMILES): COc1ccc(CC2CCOC3(CCN(Cc4ccc(COc5ccc(CCC(=O)O)cc5)cc4)CC3)C2)cc1.Cl (configuration not stated)
- EC50 [2]: 0.28 µM
- Papp A→B at 10 µM [1]: 15.8 ×10⁻⁶ cm/s
- CLint at 40 min, 2 µM [3]: 141 µL/min/mg
- half-life at 2 µM [4]: 11.8 min
- fraction unbound at 5 h, 1 µM [5]: 0.007
- Emax [6]: 100%
- EC50 [7]: > 10 µM
- EC50 [8]: > 10 µM
- solubility kinetic at 2 h [9]: 42 µM
- EC50 [10]: > 10 µM

Structure (SMILES): O=C(O)CCc1ccc(OCc2ccc(CN3CCC4(CC3)CC(OCc3ccc(F)cc3)CCO4)cc2)cc1 (configuration not stated)
- EC50 [2]: 2.01 µM
- Emax [6]: 75%

Structure (SMILES): O=C(O)CCc1ccc(OCc2ccc(CN3CCC4(CC3)CC(Cc3ccccc3F)CCO4)cc2)cc1 (configuration not stated)
- EC50 [2]: 0.81 µM
- Emax [6]: 95%

Structure (SMILES): O=C(O)CCc1ccc(OCc2ccc(CN3CCC4(CCCCO4)CC3)cc2)cc1
- EC50 [2]: > 20 µM

Structure (SMILES): O=C(O)CCc1ccc(OCc2ccc(CN3CCC4(CC3)CC(Cc3nc(-c5cccnc5)no3)CCO4)cc2)cc1 (configuration not stated)
- EC50 [2]: > 20 µM

Structure (SMILES): Cl.O=C(O)CCc1ccc(OCc2ccc(CN3CCC4(CC3)CC(Cc3ccc(F)cc3)CCO4)cc2)cc1 (configuration not stated)
- AUC(0-inf) [11]: 184 ng·h/mL
- Tmax [12]: 10 min
- Cmax [13]: 2770 ng/mL
- EC50 [2]: 0.41 µM
- Cmax [14]: 226 ng/mL
- Papp A→B at 10 µM [1]: 8.7 ×10⁻⁶ cm/s
- AUC(0-inf) [15]: 1790 ng·h/mL
- CLint at 40 min, 2 µM [3]: 71.3 µL/min/mg
- half-life at 2 µM [4]: 23.4 min
- Tmax [16]: 30 min
- fraction unbound at 5 h, 1 µM [5]: 0.017
- Emax [6]: 88%
- EC50 [7]: > 10 µM
- EC50 [8]: > 10 µM
- solubility kinetic at 2 h [9]: 143 µM
- EC50 [10]: > 10 µM
- bioavailability [17]: 10.3%

Structure (SMILES): CC#C[C@@H](CC(=O)O)c1ccc(OCc2ccc(CN3CCC4(C=Cc5ccccc54)CC3)cc2)cc1 [LY2881835]
- EC50 [18]: 0.233 µM

Structure (SMILES): CCOC1CCOC2(CCN(Cc3ccc(COc4ccc(CCC(=O)O)cc4)cc3)CC2)C1 (configuration not stated)
- EC50 [2]: > 20 µM

Structure (SMILES): COCCc1noc(CC2CCOC3(CCN(Cc4ccc(COc5ccc(CCC(=O)O)cc5)cc4)CC3)C2)n1 (configuration not stated)
- EC50 [2]: > 20 µM
